Assay results from ChEMBL document CHEMBL4689842, “EUbOPEN Chemogenomics Library wave 1” (2021).

Tested on: HEK-293T
Assay: Multiplex assay against HEK293T;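 on Population Tubulin-Different-Phenotype (%): share of the cells with healthy nuclei that show this phenotype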
Format: toxicity, cell-based
Settings: human
Procedure, shortened: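 Live cells carried four stains from seeding: Hoechst33342, BioTracker Green Microtubule Cytoskeleton Dye, MitoTracker Red and Annexin V Alexa Fluor 680. They were imaged on a CQ1 microscope at 37°C and 5% CO2 after compound addition. Using CellPathfinder machine-learning gating, cells were split into Hoechst high-intensity objects or normal cells, normal cells into healthy, pyknosed or fragmented nuclei, and pyknosed cells into mitotic or apoptotic; tubulin, mitochondrial-mass and membrane-permeability phenotypes are per cents of healthy-nucleus cells.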

[1] = 12 h, 1 µM, compound concentration 1 uM, replicate 1
[2] = 12 h, 1 µM, compound concentration 1 uM, replicate 2
[3] = 12 h, 10 µM, compound concentration 10 uM, replicate 1
[4] = 12 h, 10 µM, compound concentration 10 uM, replicate 2
[5] = 24 h, 1 µM, compound concentration 1 uM, replicate 1
[6] = 24 h, 1 µM, compound concentration 1 uM, replicate 2
[7] = 24 h, 10 µM, compound concentration 10 uM, replicate 1
[8] = 24 h, 10 µM, compound concentration 10 uM, replicate 2

CCN(CC)CCCCNc1ncc2cc(-c3cc(OC)cc(OC)c3)c(NC(=O)NC(C)(C)C)nc2n1 [PD-173074]
Population Apoptotic (%) [1]: 8%
Population Fragmented Nuclei (%) [1]: 79%
Population Healthy Nuclei (%) [1]: 8%
Population Hoechst High Intensity Objects (%) [1]: 69%
Population Membrane Permeable-Phenotype (%) [1]: 15%
Population Mitochondria Different-Phenotype (%) [1]: 31%
Population Mitotic Cells (%) [1]: 91%
Population Normal (%) [1]: 30%
Population Pyknosed Nuclei (%) [1]: 11%
Population Tubulin-Different-Phenotype (%) [1]: 42%
Total Cell Count [1]: 685
Population Apoptotic (%) [2]: 6%
Population Fragmented Nuclei (%) [2]: 80%
Population Healthy Nuclei (%) [2]: 1%
Population Hoechst High Intensity Objects (%) [2]: 80%
Population Membrane Permeable-Phenotype (%) [2]: 66%
Population Mitochondria Different-Phenotype (%) [2]: 0%
Population Mitotic Cells (%) [2]: 93%
Population Normal (%) [2]: 19%
Population Pyknosed Nuclei (%) [2]: 17%
Population Tubulin-Different-Phenotype (%) [2]: 66%
Total Cell Count [2]: 917
Population Fragmented Nuclei (%) [3]: 29%
Population Healthy Nuclei (%) [3]: 52%
Population Hoechst High Intensity Objects (%) [3]: 48%
Population Membrane Permeable-Phenotype (%) [3]: 26%
Population Mitochondria Different-Phenotype (%) [3]: 6%
Population Normal (%) [3]: 51%
Population Pyknosed Nuclei (%) [3]: 17%
Population Tubulin-Different-Phenotype (%) [3]: 33%
Total Cell Count [3]: 693
Population Apoptotic (%) [4]: 28%
Population Fragmented Nuclei (%) [4]: 7%
Population Healthy Nuclei (%) [4]: 85%
Population Hoechst High Intensity Objects (%) [4]: 42%
Population Membrane Permeable-Phenotype (%) [4]: 22%
Population Mitochondria Different-Phenotype (%) [4]: 24%
Population Mitotic Cells (%) [4]: 71%
Population Normal (%) [4]: 57%
Population Pyknosed Nuclei (%) [4]: 7%
Population Tubulin-Different-Phenotype (%) [4]: 71%
Total Cell Count [4]: 1213
Population Apoptotic (%) [5]: 32%
Population Fragmented Nuclei (%) [5]: 84%
Population Healthy Nuclei (%) [5]: 6%
Population Hoechst High Intensity Objects (%) [5]: 55%
Population Membrane Permeable-Phenotype (%) [5]: 36%
Population Mitochondria Different-Phenotype (%) [5]: 15%
Population Mitotic Cells (%) [5]: 68%
Population Normal (%) [5]: 44%
Population Pyknosed Nuclei (%) [5]: 8%
Population Tubulin-Different-Phenotype (%) [5]: 26%
Total Cell Count [5]: 629
Population Apoptotic (%) [6]: 0%
Population Fragmented Nuclei (%) [6]: 91%
Population Healthy Nuclei (%) [6]: 1%
Population Hoechst High Intensity Objects (%) [6]: 60%
Population Membrane Permeable-Phenotype (%) [6]: 0%
Population Mitochondria Different-Phenotype (%) [6]: 20%
Population Mitotic Cells (%) [6]: 100%
Population Normal (%) [6]: 39%
Population Pyknosed Nuclei (%) [6]: 6%
Population Tubulin-Different-Phenotype (%) [6]: 60%
Total Cell Count [6]: 891
Population Apoptotic (%) [7]: 28%
Population Fragmented Nuclei (%) [7]: 17%
Population Healthy Nuclei (%) [7]: 71%
Population Hoechst High Intensity Objects (%) [7]: 36%
Population Membrane Permeable-Phenotype (%) [7]: 25%
Population Mitochondria Different-Phenotype (%) [7]: 9%
Population Mitotic Cells (%) [7]: 71%
Population Normal (%) [7]: 63%
Population Pyknosed Nuclei (%) [7]: 11%
Population Tubulin-Different-Phenotype (%) [7]: 50%
Total Cell Count [7]: 733
Population Apoptotic (%) [8]: 15%
Population Fragmented Nuclei (%) [8]: 16%
Population Healthy Nuclei (%) [8]: 80%
Population Hoechst High Intensity Objects (%) [8]: 27%
Population Membrane Permeable-Phenotype (%) [8]: 20%
Population Mitochondria Different-Phenotype (%) [8]: 6%
Population Mitotic Cells (%) [8]: 85%
Population Normal (%) [8]: 72%
Population Pyknosed Nuclei (%) [8]: 2%
Population Tubulin-Different-Phenotype (%) [8]: 58%
Total Cell Count [8]: 1994

Cc1nc(Nc2n[nH]c3c2CN(C(=O)N[C@H](CN(C)C)c2ccccc2)C3(C)C)c2sccc2n1 [PF-03758309]
Population Apoptotic (%) [1]: 22%
Population Fragmented Nuclei (%) [1]: 12%
Population Healthy Nuclei (%) [1]: 65%
Population Hoechst High Intensity Objects (%) [1]: 12%
Population Membrane Permeable-Phenotype (%) [1]: 2%
Population Mitochondria Different-Phenotype (%) [1]: 5%
Population Mitotic Cells (%) [1]: 77%
Population Normal (%) [1]: 87%
Population Pyknosed Nuclei (%) [1]: 22%
Population Tubulin-Different-Phenotype (%) [1]: 3%
Total Cell Count [1]: 616
Population Apoptotic (%) [2]: 8%
Population Fragmented Nuclei (%) [2]: 5%
Population Healthy Nuclei (%) [2]: 87%
Population Hoechst High Intensity Objects (%) [2]: 3%
Population Membrane Permeable-Phenotype (%) [2]: 0%
Population Mitochondria Different-Phenotype (%) [2]: 14%
Population Mitotic Cells (%) [2]: 91%
Population Normal (%) [2]: 96%
Population Pyknosed Nuclei (%) [2]: 6%
Population Tubulin-Different-Phenotype (%) [2]: 6%
Total Cell Count [2]: 1340
Population Apoptotic (%) [3]: 27%
Population Fragmented Nuclei (%) [3]: 16%
Population Healthy Nuclei (%) [3]: 49%
Population Hoechst High Intensity Objects (%) [3]: 17%
Population Membrane Permeable-Phenotype (%) [3]: 12%
Population Mitochondria Different-Phenotype (%) [3]: 21%
Population Mitotic Cells (%) [3]: 72%
Population Normal (%) [3]: 82%
Population Pyknosed Nuclei (%) [3]: 33%
Population Tubulin-Different-Phenotype (%) [3]: 45%
Total Cell Count [3]: 604
Population Apoptotic (%) [4]: 24%
Population Fragmented Nuclei (%) [4]: 3%
Population Healthy Nuclei (%) [4]: 79%
Population Hoechst High Intensity Objects (%) [4]: 6%
Population Membrane Permeable-Phenotype (%) [4]: 10%
Population Mitochondria Different-Phenotype (%) [4]: 46%
Population Mitotic Cells (%) [4]: 75%
Population Normal (%) [4]: 93%
Population Pyknosed Nuclei (%) [4]: 16%
Population Tubulin-Different-Phenotype (%) [4]: 87%
Total Cell Count [4]: 1040
Population Apoptotic (%) [5]: 23%
Population Fragmented Nuclei (%) [5]: 9%
Population Healthy Nuclei (%) [5]: 76%
Population Hoechst High Intensity Objects (%) [5]: 9%
Population Membrane Permeable-Phenotype (%) [5]: 3%
Population Mitochondria Different-Phenotype (%) [5]: 4%
Population Mitotic Cells (%) [5]: 76%
Population Normal (%) [5]: 90%
Population Pyknosed Nuclei (%) [5]: 13%
Population Tubulin-Different-Phenotype (%) [5]: 6%
Total Cell Count [5]: 623
Population Apoptotic (%) [6]: 4%
Population Fragmented Nuclei (%) [6]: 8%
Population Healthy Nuclei (%) [6]: 84%
Population Hoechst High Intensity Objects (%) [6]: 3%
Population Membrane Permeable-Phenotype (%) [6]: 4%
Population Mitochondria Different-Phenotype (%) [6]: 11%
Population Mitotic Cells (%) [6]: 95%
Population Normal (%) [6]: 96%
Population Pyknosed Nuclei (%) [6]: 6%
Population Tubulin-Different-Phenotype (%) [6]: 21%
Total Cell Count [6]: 1640
Population Apoptotic (%) [7]: 27%
Population Fragmented Nuclei (%) [7]: 15%
Population Healthy Nuclei (%) [7]: 52%
Population Hoechst High Intensity Objects (%) [7]: 14%
Population Mitochondria Different-Phenotype (%) [7]: 24%
Population Mitotic Cells (%) [7]: 72%
Population Normal (%) [7]: 85%
Population Pyknosed Nuclei (%) [7]: 31%
Population Tubulin-Different-Phenotype (%) [7]: 47%
Total Cell Count [7]: 627
Population Apoptotic (%) [8]: 14%
Population Fragmented Nuclei (%) [8]: 4%
Population Healthy Nuclei (%) [8]: 81%
Population Hoechst High Intensity Objects (%) [8]: 7%
Population Membrane Permeable-Phenotype (%) [8]: 8%
Population Mitochondria Different-Phenotype (%) [8]: 47%
Population Mitotic Cells (%) [8]: 85%
Population Normal (%) [8]: 92%
Population Pyknosed Nuclei (%) [8]: 14%
Population Tubulin-Different-Phenotype (%) [8]: 89%
Total Cell Count [8]: 1130
